# Results from different studies.
# Compare with care: the assays were run in different laboratories.
# Target: Calcium/calmodulin-dependent protein kinase type 1 (CAMK1, Homo sapiens, UniProt Q14012)
Structure (SMILES),test,setting,measurement,result
O=c1[nH]c2ccccc2n1C1CCN(Cc2ccc(-c3[nH]c4cc5ncnc5cc4nc3-c3ccccc3)cc2)CC1,cell-free assay,0.5 µM,remaining signal,95.1%
COc1cc(Nc2ncc(F)c(Nc3ccc4c(n3)NC(=O)C(C)(C)O4)n2)cc(OC)c1OC,"binding, competition with immobilised ligand",10 µM,inhibition,97%
N#CC1(c2ccccn2)CCN(Cc2cc(C(=O)O)c(=O)n3ccccc23)CC1,"cell-free assay, competition with immobilised ligand",1 µM,remaining binding,76%
Cn1cc(-c2cc(F)cc(N3CCn4c(cc5c4CCCC5)C3=O)c2CO)cc(Nc2ccc(N3CCN(C4COC4)CC3)cn2)c1=O,"enzyme activity, inhibitor",0.1 µM,inhibition,0%
Cc1nn(C)cc1-c1nc2c(N3CCN(Cc4ccc(Cl)cc4)CC3)c(Cl)cnc2[nH]1,"binding, competition with immobilised ligand",1 µM,remaining binding,100%
CC(C)(C)c1cc(C=C(C#N)C#N)cc(Br)c1O,"enzyme activity, inhibitor",0.5 µM,remaining activity,97.5%
C#Cc1n[nH]c2c(-c3cn(C(C)c4ccccn4)c(=O)[nH]c3=O)cc(F)cc12 (stereo not shown),"enzyme activity, inhibitor",1 µM,inhibition,-18.7%
Cn1cncc1[C@@](O)(COc1ccc(C#N)cc1-c1ccc(OC(F)(F)F)cc1)c1ccc(C#N)cc1,"cell-free assay, competition with immobilised ligand",1 µM,remaining binding,100%
COc1ncccc1-c1cnn2ccc(N3CCN(C(=O)OC(C)C)CC3)nc12,"binding, competition with immobilised ligand",1 µM,remaining binding,100%
C#Cc1n[nH]c2c(-c3cn([C@@H](C)c4ccccc4)c(=O)[nH]c3=O)cc(F)cc12,"enzyme activity, inhibitor",0.1 µM,inhibition,14.4%
